High-throughput results (PubChem)
Shown are actives, neighbours in structure and some others; about 1.4% of the full set was active somewhere.
APJ agonist = agonists of human apelin receptor APJ, primary screen, CHO-K1 cells, PathHunter beta-arrestin, luminescence. P35414. activation, % at 20 µM. 330,000 compounds, 0.11% hits. 0% DMSO wells, 100% apelin;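 active = activation more than six SD over the plate average, tested at 20 µM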;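 note: 0% = DMSO alone and 100% = apelin-13 at 10 nM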
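system = engineered CHO-K1 APJ arrestin reporter cells | input = 1000 cells per well | timing = overnight seeding, 90 min compound at 25 °C, 1 h detection | measured by = enzyme-fragment complementation luminescence | read-out = beta-arrestin recruitment to APJ as agonist activity, luminescent signal | control set = negative DMSO alone, positive Apelin-13 at 10 nM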
CXCR6 block = CXCR6 receptor inhibitors, primary screen, cell-based, beta-arrestin, luminescence, CHO-K1 PathHunter, 1536-well; C-X-C chemokine receptor type 6 (Homo sapiens), O00574; inhibition, % at 20 µM; 360,000 compounds, 0.36% hits; in the data active = inhibition above about 34%, passing the limit was not always enough;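 note: antagonist mode with CXCL16 agonist at 10 nM final; 0% = 10 nM CXCL16 with DMSO and 100% = unstimulated wells without agonist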
A3G deaminase = APOBEC3G DNA deaminase inhibitors, primary screen, biochemical, fluorescence, single-stranded DNA substrate, uHTS; DNA dC->dU-editing enzyme APOBEC-3G (Homo sapiens), Q9HC16; recombinant A3G, ssDNA deamination FAM/TAMRA fluorescence; inhibition, % at 20 µM; 330,000 compounds, 0.28% hits; AID 493012, 2011;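 active = inhibition of at least 40% at 20 µM, with no more than 30% in the related APOBEC3A deaminase screen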;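 note: plate controls were DMSO wells with A3G for no effect and wells lacking A3G enzyme for full effect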
A3A deaminase = APOBEC3A ssDNA deaminase inhibitors, primary screen, selectivity assay for APOBEC3G inhibitor project, biochemical, FAM/TAMRA oligo cleavage fluorescence | DNA dC->dU-editing enzyme APOBEC-3A (Homo sapiens), P31941 | recombinant A3A, FAM/TAMRA ssDNA deamination fluorescence | inhibition, % at 20 µM | 330,000 compounds, 0.41% hits | AID 493011, 2011;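 active = at least 40% inhibition at 20 µM here, with at most 30% in a related deaminase screen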;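 note: plate controls were A3A with DMSO for no effect and wells lacking A3A enzyme for full effect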
Target sequence (P31941 whole entry, looked up): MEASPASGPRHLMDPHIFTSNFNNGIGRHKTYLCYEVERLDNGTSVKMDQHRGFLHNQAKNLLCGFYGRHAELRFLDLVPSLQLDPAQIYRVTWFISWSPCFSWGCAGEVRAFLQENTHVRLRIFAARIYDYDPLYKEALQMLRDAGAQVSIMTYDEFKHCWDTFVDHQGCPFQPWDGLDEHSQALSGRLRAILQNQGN
APJ antag = antagonists of human apelin receptor APJ, primary screen, CHO-K1 cells, beta-arrestin complementation, luminescence | inhibition, % at 20 µM | AID 2521, 2010 | P35414 | 330,000 compounds, 0.32% hits;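 active = inhibition above about 40% at 20 µM, limit read from the data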;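 note: cells challenged with 10 nM apelin-13 agonist together with compound; plate controls were apelin-13 plus DMSO wells for no effect and DMSO wells lacking apelin-13 for full effect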
CCR6 antag = CCR6 receptor antagonists, primary screen, cell-based, CHO-K1, luminescence, beta-arrestin, uHTS; CHO-K1 CCR6 PathHunter beta-arrestin, CCL20-stimulated; inhibition, % at 20 µM; 340,000 compounds, 0.49% hits; C-C chemokine receptor type 6 (Homo sapiens), P51684;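 active = compounds whose inhibition of the agonist-driven luminescence signal at 20 µM reaches about 50%, limit read from the data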;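 note: cells stimulated with CCL20 at 14 nM final; plate controls were DMSO with CCL20 for no effect and DMSO without agonist for full effect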
A3A conf = APOBEC3A deaminase inhibitors, retest, confirmation, selectivity assay for APOBEC3G inhibitor project, biochemical, single concentration, fluorescence readout; recombinant A3A, ssDNA deaminase UDG fluorescence assay; 1,400 compounds, 63% hits; inhibition, % at 20 µM; shares compounds with A3A deaminase;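 active = inhibition reaching a set limit, 80% of the first screen's cutoff, at 20 µM in any replicate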;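 note: plate controls were DMSO wells with A3A for no effect and wells lacking A3A enzyme for full effect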
UDG ctr A3A = E. coli UDG inhibitors, confirmation, counter-screen for APOBEC3A inhibitor project, biochemical, single concentration, fluorescence, FAM/TAMRA oligo; shares compounds with A3A deaminase; UDG counterscreen, FAM/TAMRA uracil oligo fluorescence; inhibition, % at 20 µM; 1,000 tested, under 10 active; AID 504714, 2011; call rule not given here
Starred values were filed as active, the others as inactive; . = no result shown.

SMILES	APJ agonist	CXCR6 block	A3G deaminase	A3A deaminase	APJ antag	CCR6 antag	A3A conf	UDG ctr A3A
C[N+]1(C2CCC3CCCC2C3O)CCCCC1 (stereo unspecified)	-4.1	7.3	20.8	64.9*	-19.5	16.1	67.9*	3.6
Cc1ccc(CNC(=S)N2CCOCC2)cc1	-2.4	-9.9	-6.6	-3.0	12.7	-2.7	.	.
CCN1C(=NCc2cc(OC)c(OC)c(OC)c2)N[C@@H](c2ccccc2)[C@H](C(=O)OC)[C@H]1C	-4.6	.	28.5	75.1*	4.4	.	47.3*	.
COc1cccc(NC(=O)COC(=O)c2ccc(C)c(S(=O)(=O)N3CCCCC3)c2)c1	-2.5	7.6	-1.9	-1.2	5.5	11.6	.	.
CCOC(=O)N1CCN(c2c(N3CCN(c4ccccc4F)CC3)c(=O)c2=O)CC1	-3.5	-5.4	-2.7	0.2	4.2	5.2	.	.
CCN(CC(=O)Nc1c(F)cccc1F)C(=O)c1cccc(-n2cccc2)c1	-8.0	-4.4	18.1	74.9*	-17.3	16.9	55.2*	-3.1
CCCCCC1C(=O)CCC1CC(=O)OC (stereo unspecified)	.	0.0	.	.	.	-0.2	.	.
Cc1ccc(C2C(C#N)=C(N)Oc3n[nH]c(-c4cccs4)c32)cc1 (stereo unspecified)	0.9	-0.5	-3.7	-2.5	-9.3	19.6	.	.
CCN1CCN(C(=O)c2ccc(Cl)c(S(=O)(=O)N3CCOCC3)c2)CC1	0.5	-2.9	11.9	40.6*	14.1	7.9	14.0*	2.3
Cc1ccccc1/C=N/n1c(-c2cc(-c3ccccc3)n[nH]2)n[nH]c1=S	2.9	5.6	9.9	-6.9	16.8	18.1	.	.
C=C1CCC2C(C)(C)[C@H](O)CC[C@@]2(C)[C@@H]1COc1cc(=O)oc2ccccc12 (stereo partly specified)	10.0	-3.0	-4.9	-3.0	-5.7	4.5	.	.
CCN1C(=NCCOC)N[C@@H](c2ccccc2)[C@H](C(=O)OC)[C@H]1C	-1.7	7.9	9.1	45.8*	5.3	1.9	74.9*	0.6
COc1ccc(CCN(C)C(=O)C2CCCN(C3CCN(Cc4ccccc4)CC3)C2)cc1OC (stereo unspecified)	-2.4	-4.6	-4.4	-4.6	24.2	24.5	.	.
COC(=O)c1ccc(NCC(=O)Nc2cc(C)cc(C)c2)cc1	-1.3	1.7	18.3	50.1*	-20.3	9.2	1.4	.
CCOc1c(C=C(C#N)C#N)c2ccccc2n1CC	-0.4	8.3	-0.6	41.8*	13.4	12.9	-7.3	-3.6
COc1ccc(CNC(=O)CN(Cc2ccc(OC)cc2)C(=O)CCC(=O)Nc2ccccn2)cc1	1.5	3.8	-6.2	-1.5	16.4	5.2	.	.
Cn1cnc(C(=O)N2CCN(c3ccccc3)CC2)c1C(=O)N1CCN(c2ccccc2)CC1	-4.3	-1.8	16.0	58.8*	-13.9	-3.4	67.2*	2.1
CC(=O)Nc1ccc(S(=O)(=O)Nc2ccc3c(c2)C(=O)OC3)cc1	-3.3	.	-5.2	-2.0	15.0	.	.	.
O=C(c1cc([N+](=O)[O-])ccc1N1CCOCC1)N1CCN(c2ccc([N+](=O)[O-])cc2)CC1	-7.2	10.9	6.5	56.1*	15.0	20.5	5.0	.
